The test system of one data set is CCRF-CEM. The data set is described as follows: Cytotoxicity was assessed by measurement of cytosolic lactic dehydrogenase (LDH) leakage after 24 hr incubation with human T-lymphoblastic leukemic (CEM) cell line. Type of data set: functional. The following applies: for IC50: Homo sapiens, CCRF-CEM, 24 h, read-out: ID50 (the source's name). In a few lines:
(§1)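 Log-phase cells were washed and resuspended in phenol red-free RPMI 1640, then mixed 1:1 with lipid in serum medium. Final conditions were 5 × 10^5 cells/mL, 0–50 µg/mL ether lipid and 0.5% ethanol, in triplicate at 37 °C in 5% CO2 for 24 h. Supernatant LDH was measured with lactate/INT/PMS/NAD in Tris pH 8.2, read at 490 nm after 3 min. % cytotoxicity = (E−S)/(M−S), with M from freeze-thaw. ID50 came from nonlinear regression, mean ± SD.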

A short description of data set [1]: Cytotoxicity was assessed by measurement of cytosolic lactic dehydrogenase (LDH) leakage after 24 hr incubation with freshly isolated human peripheral lymphocytes. The settings on record: read-out: ID50. The method, boiled down: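 Peripheral lymphocytes were pooled from two unmedicated human donors and isolated by the Boyum method, giving >85% lymphocytes; viability was checked by trypan blue. Cytotoxicity was measured as 24 h LDH leakage into the medium and expressed as % of maximal freeze-thaw release after subtracting spontaneous release. ID50 came from a nonlinear regression fit of cytotoxicity versus dose.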

In another data set the test system is HuT78. The data set is described as follows: Cytotoxicity was assessed by measurement of cytosolic lactic dehydrogenase (LDH) leakage after 24 hr incubation with human cutaneous T-lymphoma (Hut 78) cell line. Type of data set: functional. The settings on record: for IC50: Homo sapiens, HuT78, 24 h, read-out: ID50 (the source's name). In a few lines:
as §1

The test system of data set [2] is B-lymphoblastic leukemic cell line. The data set is described as follows: Cytotoxicity was assessed by measurement of cytosolic lactic dehydrogenase (LDH) leakage after 24 hr incubation with human B-lymphoblastic leukemic ([…]) cell line. Format: functional. The settings on record: for IC50: Homo sapiens, B-lymphoblastic leukemic cell line, 24 h, read-out: ID50 (the source's name). In a few lines: as §1

Structures are written as SMILES. A value given as a limit tells only on which side of the number the result lay.

Among the data in ChEMBL document CHEMBL1127420, “Syntheses of racemic and nearly optically pure ether lipids and evaluation of in vitro antineoplastic activities” (J Med Chem, 1994) are IC50, CC50 and ID50 values, retold here.

In the case of `CCCCCCCCCCCCCCCCCCOCC(COP(=O)(O)OC[C@H](C)[N+](C)(C)C)OC.[OH-]` (stereo partly drawn), the IC50 came out at 2.1 µg/mL in the data set on CCRF-CEM, 5.9 µg/mL in the data set with HuT78 and 8.9 µg/mL in data set [2]. The CC50 at 24 h in data set [1] is more than 100 µg/mL.

For the molecule `CCCCCCCCCCCCCCCCCCOCC(COP(=O)(O)OCC[N+]1(C)CCOCC1)OC.[OH-]` (stereo not drawn), the IC50 in the data set with CCRF-CEM stood at 2.8 µg/mL; in the data set on HuT78, 3.4 µg/mL; in data set [2], 8.4 µg/mL. Moreover, the CC50 at 24 h in data set [1] turned out to be 52.1 µg/mL.

For `CCCCCCCCCCCCCCCCCCOCC(COP(=O)(O)OCC[N+]1(C)CCCC1)OC.[OH-]` (stereo not drawn), the IC50 came out at 2.7 µg/mL in the data set with CCRF-CEM, 9.3 µg/mL in the data set with HuT78 and 13.2 µg/mL in data set [2]. In data set [1], the CC50 at 24 h was determined as 22.7 µg/mL.

As to `CCCCCCCCCCCCCCCCCCOCC(COP(=O)(O)OC[C@@H](C)[N+](C)(C)C)OC.[OH-]` (stereo partly drawn), the IC50 in the data set on CCRF-CEM amounted to 2 µg/mL; in the data set on HuT78 it was 6.9 µg/mL; in data set [2] it was 9.9 µg/mL. Moreover, the CC50 at 24 h in data set [1] was more than 100 µg/mL.

With `CCCCCCCCCCCCCCCCCCOCC(COP(=O)(O)OCCN(C)C)OC.O` (stereo not drawn), the IC50 in the data set on CCRF-CEM was determined as 4.6 µg/mL; in the data set on HuT78, 3.5 µg/mL; in data set [2], 9.6 µg/mL. Besides, the CC50 at 24 h in data set [1] was 24.6 µg/mL.

Consider `CCCCCCCCCCCCCCCCCCOCC(COP(=O)(O)OCC[N+](C)(C)C)OC.[OH-]` (stereo in doubt; 2), for which the results for the IC50 (in the data set on CCRF-CEM; in the data set with HuT78; in data set [2]) were 1.9 µg/mL, 4.1 µg/mL and 16.3 µg/mL, respectively. Also, the CC50 at 24 h in data set [1] was more than 100 µg/mL.

Take `CCCCCCCCCCCCCCCCCCOCC(COP(=O)(O)O[C@H](C)C[N+](C)(C)C)OC.[OH-]` (stereo partly drawn): the IC50 with CCRF-CEM is 2.7 µg/mL; in the data set on HuT78, 9.1 µg/mL; in data set [2] it was 10.1 µg/mL. The CC50 at 24 h in data set [1] is more than 100 µg/mL.

For the molecule `CCCCCCCCCCCCCCCCCCOCC(COP(=O)(O)O[C@@H](C)C[N+](C)(C)C)OC.[OH-]` (stereo partly drawn), the results for the IC50 (in the data set on CCRF-CEM; with HuT78; in data set [2]) were 2.3 µg/mL, 9.3 µg/mL and 9.8 µg/mL, respectively. Further, in data set [1], the CC50 at 24 h was more than 100 µg/mL.

Take `CCCCCCCCCCCCCCCCCCOCC(COP(=O)(O)OCC[N+](C)(C)C)OC.[OH-]` (stereo in doubt; 1): the values for the ID50 (in the data set with CCRF-CEM; in the data set with HuT78; in data set [2]) were 1.5 µg/mL, 4.5 µg/mL and 15.3 µg/mL, respectively.

Consider `CCCCCCCCCCCCCCCCCCOCC(COP(=O)(O)OCC[N+](C)(C)C)OC.[OH-]` (stereo in doubt; 3), for which the values for the ID50 (in the data set on CCRF-CEM; in the data set on HuT78; in data set [2]) were 2 µg/mL, 6.6 µg/mL and 20.4 µg/mL, respectively.
